Data set [1] in a line: Protein binding assay. Type of data set: in vitro ADME. The following applies: bovine, dialyzed fetal bovine serum.
Data set [2] relates to NFκB-bla Raw 264.7 cells. Kind of data set: In vitro NFkB activation using NFκB-bla Raw 264.7 cells. Format: cell-based, murine. The following applies: Mus musculus, RAW264.7, 16 h; for EC50: read-out: EC50 NFkB-RAW; for maximal fold induction: read-out: Imax NFkB-RAW (RR). Summed up: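 NFκB-bla RAW 264.7 cells at 5×10^4 per well in OptiMEM with 0.5% dialyzed FBS, 0.1 mM non-essential amino acids, 1 mM pyruvate, 10 mM HEPES pH 7.3 and penicillin/streptomycin. Test compound came from 10 or 50 mM DMSO stocks, was serially diluted in DMSO, then in medium.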

The test system of data set [3] is murine primary BMDM. Kind of data set: In vitro cytokine induction in bone marrow derived macrophages. Type of data set: cell-based, mouse (C57BL/6). The following applies: for EC50: Mus musculus, BMDM, 18 h, read-out: EC50 BMDM; for Imax BMDM (IL-6 ng/ml): maximum level of IL-6 induction, 18 hours. Summed up: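 Bone marrow-derived macrophages from C57BL/6 mice at 5×10^4 cells per well. Cells were given serially diluted test compound, from 50–100 mM DMSO stocks, for 18 h at 37°C, 5% CO2. Supernatant IL-6 was measured by ELISA, detection limit 15 pg/mL. Curves were fitted by nonlinear regression to give EC50 and maximal IL-6 induction. Representative of two independent experiments.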

Data set [4] concerns human B cells. The experiment in a line: Human B cell proliferation. Format: cell-based. The following applies: human PBMC, four days. In short, it runs like this:
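Human PBMC from blood-bank buffy coats, from three donors. Cells were labelled with 10 μM CFSE in saline for 10 min, washed, then exposed to 1 or 10 μM test compound for four days. Cells were surface-stained for CD19. Proliferation of the CD19-gated B cells was scored by flow cytometry as CFSE dilution. Representative of two independent experiments.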

Data set [5] in a line: Pharmacokinetic. Type of data set: in vivo, mouse (C57BL/6). The conditions noted are these: for AUC: C57BL/6, mouse, iv, 500 nmol.
Data set [6] is described as follows: Solubility study in deionized water. The conditions noted are these: for Water Solubility: saturated solution in deionized water, osmometer.
The test system of data set [7] is C57BL/6 mice. The experiment in a line: Pharmacodynamic. Type of data set: in vivo, mouse (C57BL/6). The conditions noted are these: 200 nmol i.v., all time points analyzed. Summed up: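 Female C57BL/6 mice, 5 per group, received 200 nmol test compound intravenously. Sera were collected 2, 4, 6, 24 and 48 h after injection and held at −20°C. IL-6 and TNF-α were measured by Luminex bead assay, with detection limits of 5 and 10 pg/mL. Means ± SEM of five mice were compared with vehicle and unconjugated ligand by one-way ANOVA with Bonferroni post hoc test.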

The subject of data set [8] is dialyzed serum proteins. The experiment in a line: Protein binding assay. Format: in vitro ADME. The conditions noted are these: rapid equilibrium dialysis, dialyzed fetal bovine serum, UV 282 nm. (Equilibrium dialysis compares concentrations on both sides of a semipermeable membrane.)
Data set [9] has as its system human PBMC. The experiment in a line: Cytokine induction by human PBMC. Format: cell-based. The following applies: 1 or 10 μM, 18 hours.

One may read the fraction unbound as the share of the substance not bound to proteins or other matrix. High values mean weak binding, low ones extensive binding. Usually EC50 stands for the concentration at which the effect is half-maximal. Broadly, the AUC is the area under the concentration-time curve, a measure of exposure.

Several values for one entry are separate records, joined by “and”; a condition that tells them apart may be missing. Equal entries are not always repeated. Entries after “also recorded” stand apart in the source; their conditions may differ.

In [1], `COCCOc1nc(N)c2nc(O)n(Cc3ccccc3)c2n1` [Compound 1V136, 9-benzyl-8-hydroxy-2-(2-methoxyethoxy) adenine, reference compound] showed a fraction unbound of 0.332. Also, in data set [2], the EC50 came to 0.08 ± 0.01 µM and the maximal fold induction was 3.56 ± 0.38. Also, in data set [3], the EC50 is 0.36 ± 0.09 µM and the “Imax BMDM (IL-6 ng/ml)” value amounted to 3.32 ± 0.54 ng/mL. Moreover, the B cell proliferation result in data set [4] (1 μM) is “induced strong B cell proliferation”. The molecule also gave an AUC in data set [5] (in vivo) of 1.62 µM·h. In addition, the “Water solubility (in words)” value in data set [6] (deionized water) is recorded as “highly insoluble in aqueous solution”.
On to `COCCOc1nc(N)c2[nH]c(=O)n(Cc3ccc(C(=O)O)cc3)c2n1` [Compound 1V209, 4-{[6-Amino-2-(2-methoxyethoxy)-8-oxo-7H-purin-9(8H)-yl]methyl}benzoic Acid], for which the “Water Solubility” value in data set [6] turned out to be 35 ±1 mOsm/kg.
`COCCOc1nc(N)c2nc(O)n(Cc3ccc(C(=O)NCCOCCOCCOCCOCCOCCOCCN=[N+]=[N-])cc3)c2n1` [Compound 1a, 4-((6-amino-8-hydroxy-2-(2-methoxyethoxy)-9H-purin-9-yl)methyl)-N-(20-azido-3,6,9,12,15,18-hexaoxaicosyl)benzamide]: in data set [2], the EC50 is 4.13 ± 0.97 µM and the maximal fold induction came to 2.9 ± 0.06. Moreover, in [3], the EC50 stood at 8.18 ± 1.91 µM and the “Imax BMDM (IL-6 ng/ml)” value was determined as 2.60 ± 0.49 ng/mL. In data set [7], the “Serum cytokine levels (IL-6, TNF-α) compared to 1V136” value is given as “minimum induction of proinflammatory cytokines”.
For `COCCOc1nc(N)c2nc(O)n(Cc3ccc(C(=O)NCCOCCOCCOCCOCCOCCOCCn4cc(CCC(=O)O)nn4)cc3)c2n1` [Compound 1b, 3-(1-(1-(4-((6-amino-8-hydroxy-2-(2-methoxyethoxy)-9H-purin-9-yl)methyl)phenyl)-1-oxo-5,8,11,14,17,20-hexaoxa-2-azadocosan-22-yl)-1H-1,2,3-triazol-4-yl)propanoic acid], in [2], the EC50 came to 4.99 ± 0.7 µM and the maximal fold induction came out at 3.04 ± 0.23. In addition, in data set [3], the EC50 was 10.6 ± 1.74 µM and the “Imax BMDM (IL-6 ng/ml)” value was 2.46 ± 0.36 ng/mL. Also, the B cell proliferation entry in [4] (1 and 10 μM, three donors) was “minimally induced proliferation; also recorded: undetectable”. This molecule had an AUC in data set [5] (serum) of 5.93 µM·h. Besides, in data set [7], the “Serum cytokine levels (IL-6, TNF-α) compared to 1V136” value was “significantly less cytokine levels; also recorded: minimum induction of proinflammatory cytokines”. Also, in data set [6], the “Water Solubility” value is 240 mOsm/kg and 240 ± 10 mOsm/kg.
For the molecule `COCCOc1nc(N)c2nc(O)n(Cc3ccc(C(=O)NCCOCCOCCOCCOCCOCCOCCN)cc3)c2n1` [Compound 1c, 4-((6-amino-8-hydroxy-2-(2-methoxyethoxy)-9H-purin-9-yl)methyl)-N-(20-amino-3,6,9,12,15,18-hexaoxaicosyl)benzamide], the “Protein Binding (%)” value in data set [8] is reported as 51.3 ±6.4%. In [2], the EC50 stood at 1.19 ± 0.2 µM and the maximal fold induction is 3.27 ± 0.39. For the same molecule, in data set [3], the EC50 came out at 3.9 ± 1.06 µM and the “Imax BMDM (IL-6 ng/ml)” value stood at 5.19 ± 1.96 ng/mL. For the same molecule, the “Cytokine induction (IL-6, TNF-α) in human PBMC (in words)” value in [9] is given as “higher potencies than the corresponding compounds with carboxyl-terminals”. Moreover, in data set [7], the “Serum cytokine levels (IL-6, TNF-α) compared to 1V136” value is recorded as “significantly less cytokine levels; also recorded: minimum induction of proinflammatory cytokines”.
For `COCCOc1nc(N)c2nc(O)n(Cc3ccc(C(=O)NCCOCCOCCOCCOCCOCCOCCOCCOCCOCCOCCN=[N+]=[N-])cc3)c2n1` [Compound 2a, 4-((6-amino-8-hydroxy-2-(2-methoxyethoxy)-9H-purin-9-yl)methyl)-N-(32-azido-3,6,9,12,15,18,21,24,27,30-decaoxadotriacontyl)benzamide], in data set [2], the EC50 stood at 5.91 ± 1.33 µM and the maximal fold induction was found to be 3.55 ± 0.14. In data set [3], the EC50 worked out at 6.93 ± 3.54 µM and the “Imax BMDM (IL-6 ng/ml)” value came out at 2.72 ± 0.34 ng/mL. The “Serum cytokine levels (IL-6, TNF-α) compared to 1V136” value in data set [7] is reported as “minimum induction of proinflammatory cytokines”.
Turning to `COCCOc1nc(N)c2nc(O)n(Cc3ccc(C(=O)NCCOCCOCCOCCOCCOCCOCCOCCOCCOCCOCCn4cc(CCC(=O)O)nn4)cc3)c2n1` [Compound 2b, 3-(1-(1-(4-((6-amino-8-hydroxy-2-(2-methoxyethoxy)-9H-purin-9-yl)methyl)phenyl)-1-oxo-5,8,11,14,17,20,23,26,29,32-decaoxa-2-azatetratriacontan-34-yl)-1H-1,2,3-triazol-4-yl)propanoic acid], in data set [2], the EC50 is 2.67 ± 0.75 µM and the maximal fold induction is 3.15 ± 0.23. For the same molecule, in data set [3], the EC50 turned out to be 4.42 ± 1.18 µM and the “Imax BMDM (IL-6 ng/ml)” value was found to be 2.79 ± 0.47 ng/mL. For the same molecule, the B cell proliferation result in data set [4] (1 and 10 μM, three donors) is “minimally induced proliferation; also recorded: undetectable”. In addition, the “Serum cytokine levels (IL-6, TNF-α) compared to 1V136” value in data set [7] was “significantly less cytokine levels; also recorded: minimum induction of proinflammatory cytokines”.
Turning to `COCCOc1nc(N)c2nc(O)n(Cc3ccc(C(=O)NCCOCCOCCOCCOCCOCCOCCOCCOCCOCCOCCN)cc3)c2n1` [Compound 2c, 4-((6-amino-8-hydroxy-2-(2-methoxyethoxy)-9H-purin-9-yl)methyl)-N-(32-amino-3,6,9,12,15,18,21,24,27,30-decaoxadotriacontyl)benzamide], the “Protein Binding (%)” value in data set [8] is listed as 57.6 ± 1.2%. For the same molecule, in [2], the EC50 was determined as 1.16 ± 0.39 µM and the maximal fold induction was 3.23 ± 0.27. Also, in [3], the EC50 turned out to be 2.24 ± 0.33 µM and the “Imax BMDM (IL-6 ng/ml)” value worked out at 2.89 ± 0.49 ng/mL. Also, the “Cytokine induction (IL-6, TNF-α) in human PBMC (in words)” value in data set [9] is “higher potencies than the corresponding compounds with carboxyl-terminals”. The “Serum cytokine levels (IL-6, TNF-α) compared to 1V136” value in data set [7] is reported as “minimum induction of proinflammatory cytokines”.
With `COCCOc1nc(N)c2nc(O)n(Cc3ccc(C(=O)NCCOCCOCCOCCOCCOCCOCCOCCOCCOCCOCCOCCOCCOCCOCCOCCOCCOCCOCCOCCN)cc3)c2n1` [Compound 3, 4-((6-amino-8-hydroxy-2-(2-methoxyethoxy)-9H-purin-9-yl)methyl)-N-(59-amino-3,6,9,12,15,18,21,24,27,30,33,36,39,42,45,48,51,54,57-nonadecaoxanonapentacontyl)benzamide], the “Protein Binding (%)” value in data set [8] came out at 79.5 ± 1.35%. Also, in data set [2], the EC50 was found to be 0.9 ± 0.29 µM and the maximal fold induction is 3.58 ± 0.58. Further, in [3], the EC50 is 1.79 ± 0.77 µM and the “Imax BMDM (IL-6 ng/ml)” value was determined as 4.10 ± 1.33 ng/mL. Also, in [4] (1 and 10 μM, three donors), the B cell proliferation result is “induced B cell proliferation only at 10 μM”. Further, the area under the curve (AUC) in [5] (serum) is 41.4 µM·h. Further, the “Maximum serum concentration compared to 1V136” value in data set [5] (C57BL/6 mice, i.v. 500 nmol) is given as “significantly higher maximum serum concentrations”.

Source of the values: PMC3063487 (Bioconjugate chemistry, 2011).
